Data taken from ChEMBL document CHEMBL1759916, “Bicyclo[2.2.2]octyltriazole inhibitors of 11β-hydoxysteroid dehydrogenase type 1. Pharmacological agents for the treatment of metabolic syndrome” (Bioorg Med Chem Lett, 2011).
Calls of active or inactive are those of the source. No cut-off for these calls is given here.

Assays:
Mus musculus [1] = test: Inhibition of 11beta-HSD1 in ICR mouse assessed as inhibition of conversion of [3H]-cortisone to [3H]-cortisol at 10 mg/kg, po administered 4 hrs before [3H]-cortisone challenge; assay type: functional
Summary of the method: (§1)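 Mouse pharmacodynamic model. Compound given 10 mg/kg PO, then 3H-cortisone by tail vein injection 1, 4 or 16 h after dosing. […] Plasma compound levels were measured after the PD studies.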

[2] = molecular target: 11-beta-hydroxysteroid dehydrogenase 1 (Mus musculus, UniProt P50172); test: Inhibition of mouse 11beta-HSD1 expressed in CHO-K1 cells assessed as conversion of [3H]-cortisone to [3H]-cortisol by scintillation proximity assay; assay type: cell-based
[3] = molecular target: T1, 11-beta-hydroxysteroid dehydrogenase type 2 (Mus musculus, UniProt P51661); test: Inhibition of mouse 11beta-HSD2 expressed in CHO-K1 cells assessed as conversion of [3H]-cortisol to [3H]-cortisone by scintillation proximity assay; assay type: cell-based
T1 sequence (P51661 whole entry): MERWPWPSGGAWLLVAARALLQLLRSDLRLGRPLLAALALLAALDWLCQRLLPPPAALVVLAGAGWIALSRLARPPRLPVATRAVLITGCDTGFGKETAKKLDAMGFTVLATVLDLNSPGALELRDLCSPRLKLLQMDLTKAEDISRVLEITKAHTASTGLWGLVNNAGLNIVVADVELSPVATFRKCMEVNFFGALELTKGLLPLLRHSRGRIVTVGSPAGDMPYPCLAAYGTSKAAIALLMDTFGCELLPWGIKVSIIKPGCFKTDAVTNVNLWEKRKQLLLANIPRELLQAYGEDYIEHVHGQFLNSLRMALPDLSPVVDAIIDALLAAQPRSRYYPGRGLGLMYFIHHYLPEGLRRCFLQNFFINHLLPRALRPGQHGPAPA
Summary of the method: (§2)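 Scintillation proximity assay (SPA). IC50 values are the average of two determinations.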

[4] = molecular target: 11-beta-hydroxysteroid dehydrogenase 1 (Homo sapiens, UniProt P28845); test: Inhibition of human 11beta-HSD1 expressed in CHO-K1 cells assessed as conversion of [3H]-cortisone to [3H]-cortisol by scintillation proximity assay; assay type: cell-based; summary of the method: as §2
[5] = molecular target: T2, 11-beta-hydroxysteroid dehydrogenase type 2 (Homo sapiens, UniProt P80365); test: Inhibition of human 11beta-HSD2 expressed in CHO-K1 cells assessed as conversion of [3H]-cortisol to [3H]-cortisone by scintillation proximity assay; assay type: cell-based
T2 sequence (P80365 whole entry): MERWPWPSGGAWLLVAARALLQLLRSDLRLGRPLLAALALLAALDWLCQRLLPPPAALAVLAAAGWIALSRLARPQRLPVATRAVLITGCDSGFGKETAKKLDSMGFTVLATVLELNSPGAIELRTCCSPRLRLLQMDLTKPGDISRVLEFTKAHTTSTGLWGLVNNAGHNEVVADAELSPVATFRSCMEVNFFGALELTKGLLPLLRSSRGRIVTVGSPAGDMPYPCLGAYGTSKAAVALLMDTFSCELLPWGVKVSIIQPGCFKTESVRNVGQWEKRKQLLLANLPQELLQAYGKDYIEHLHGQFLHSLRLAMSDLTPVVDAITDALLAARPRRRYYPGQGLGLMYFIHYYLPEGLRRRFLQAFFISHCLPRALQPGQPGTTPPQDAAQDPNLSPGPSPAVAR

[6] = Clearance in C57 mouse at 2 mg/kg, iv; assay type: ADME, organism-based; parameters: dose 2 mg/kg, route intravenous; settings: in vivo
Summary of the method: (§3)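 Mouse PK from 2 mg/kg IV and 10 mg/kg oral dosing. The PO AUC is reported normalized to dose.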

[7] = Bioavailability in C57 mouse at 2 mg/kg, iv and 10 mg/kg, po; assay type: ADME, organism-based; settings: in vivo; summary of the method: as §3
Mus musculus [8] = test: Inhibition of 11beta-HSD1 in ICR mouse assessed as inhibition of conversion of [3H]-cortisone to [3H]-cortisol at 10 mg/kg, po administered 16 hrs before [3H]-cortisone challenge; assay type: functional; summary of the method: as §1
[9] = molecular target: T3, Nuclear receptor subfamily 1 group I member 2 (Homo sapiens, UniProt O75469); test: Activation of PXR
T3 sequence (O75469 whole entry): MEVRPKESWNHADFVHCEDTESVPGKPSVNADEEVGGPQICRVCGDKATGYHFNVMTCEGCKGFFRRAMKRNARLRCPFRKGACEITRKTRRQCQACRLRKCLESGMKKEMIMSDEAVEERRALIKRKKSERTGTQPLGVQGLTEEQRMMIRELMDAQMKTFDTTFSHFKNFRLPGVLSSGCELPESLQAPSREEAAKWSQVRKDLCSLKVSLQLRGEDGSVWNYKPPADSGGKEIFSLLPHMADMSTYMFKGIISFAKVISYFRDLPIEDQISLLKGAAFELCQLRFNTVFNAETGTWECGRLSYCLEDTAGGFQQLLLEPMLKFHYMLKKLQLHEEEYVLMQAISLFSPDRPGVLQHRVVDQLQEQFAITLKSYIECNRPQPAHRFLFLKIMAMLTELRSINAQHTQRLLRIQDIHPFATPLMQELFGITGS
Summary of the method: (§4)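 Cyp induction potential assessed in human liver microsomes; read out as human PXR activation, with test compound at 10 μM.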

[10] = Volume of distribution in C57 mouse at 2 mg/kg, iv and 10 mg/kg, po; assay type: ADME, organism-based; settings: in vivo
[11] = Half life in C57 mouse at 2 mg/kg, iv and 10 mg/kg, po; assay type: ADME, organism-based; settings: in vivo
[12] = Tmax in C57 mouse at 2 mg/kg, iv and 10 mg/kg, po; assay type: ADME, organism-based; settings: in vivo
[13] = Clearance in Sprague-Dawley rat at 1 mg/kg, iv and 4 mg/kg, po; assay type: ADME, organism-based; settings: in vivo
[14] = Volume of distribution in Sprague-Dawley rat at 1 mg/kg, iv and 4 mg/kg, po; assay type: ADME, organism-based; settings: in vivo
[15] = Half life in Sprague-Dawley rat at 1 mg/kg, iv and 4 mg/kg, po; assay type: ADME, organism-based; settings: in vivo
[16] = Tmax in Sprague-Dawley rat at 1 mg/kg, iv and 4 mg/kg, po; assay type: ADME, organism-based; settings: in vivo
[17] = Bioavailability in Sprague-Dawley rat 1 mg/kg, iv and 4 mg/kg, po; assay type: ADME, organism-based; settings: in vivo
[18] = Clearance in Beagle dog at 0.5 mg/kg, iv and 2 mg/kg, po; assay type: ADME, organism-based, Canis lupus familiaris; settings: in vivo
[19] = Volume of distribution in Beagle dog at 0.5 mg/kg, iv and 2 mg/kg, po; assay type: ADME, organism-based, Canis lupus familiaris; settings: in vivo
[20] = Half life in Beagle dog at 0.5 mg/kg, iv and 2 mg/kg, po; assay type: ADME, organism-based, Canis lupus familiaris; settings: in vivo
[21] = Tmax in Beagle dog at 0.5 mg/kg, iv and 2 mg/kg, po; assay type: ADME, organism-based, Canis lupus familiaris; settings: in vivo
[22] = Bioavailability in Beagle dog at 0.5 mg/kg, iv and 2 mg/kg, po; assay type: ADME, organism-based, Canis lupus familiaris; settings: in vivo
[23] = Clearance in rhesus monkey at 0.5 mg/kg, iv and 2 mg/kg, po; assay type: ADME, organism-based, Macaca mulatta; settings: in vivo
[24] = Volume of distribution in rhesus monkey at 0.5 mg/kg, iv and 2 mg/kg, po; assay type: ADME, organism-based, Macaca mulatta; settings: in vivo
[25] = Half life in rhesus monkey at 0.5 mg/kg, iv and 2 mg/kg, po; assay type: ADME, organism-based, Macaca mulatta; settings: in vivo
[26] = Tmax in rhesus monkey at 0.5 mg/kg, iv and 2 mg/kg, po; assay type: ADME, organism-based, Macaca mulatta; settings: in vivo
[27] = Bioavailability in rhesus monkey at 0.5 mg/kg, iv and 2 mg/kg, po; assay type: ADME, organism-based, Macaca mulatta; settings: in vivo
[28] = Solubility of the compound in water; assay type: physicochemical
[29] = Distribution coefficient, log D of the compound by HPLC analysis; assay type: physicochemical; settings: octanol/water
[30] = molecular target: T3, Nuclear receptor subfamily 1 group I member 2; test: Activation of human PXR at 10 uM; summary of the method: as §4
Mus musculus [31] = organism: Mus musculus; test: Antiobesity activity in diet-induced obesity mouse model; assay type: functional, organism-based
Mus musculus [32] = organism: Mus musculus; test: Antiatherosclerotic activity in Apo-E knockout mouse model; assay type: functional, organism-based
Mus musculus [33] = organism: Mus musculus; test: Antidiabetic activity in B6-Ay mouse by oral glucose tolerance test; assay type: functional, organism-based
[34] = Induction of cytochrome P450 activity in human liver microsomes; assay type: ADME; summary of the method: as §4
Mus musculus [35] = test: Inhibition of 11beta-HSD1 in ICR mouse assessed as inhibition of conversion of [3H]-cortisone to [3H]-cortisol at 10 mg/kg, po administered 1 hr before [3H]-cortisone challenge; assay type: functional; summary of the method: as §1

11-beta-hydroxysteroid dehydrogenase 1 (Mus musculus, UniProt P50172), sequence (P50172 whole entry): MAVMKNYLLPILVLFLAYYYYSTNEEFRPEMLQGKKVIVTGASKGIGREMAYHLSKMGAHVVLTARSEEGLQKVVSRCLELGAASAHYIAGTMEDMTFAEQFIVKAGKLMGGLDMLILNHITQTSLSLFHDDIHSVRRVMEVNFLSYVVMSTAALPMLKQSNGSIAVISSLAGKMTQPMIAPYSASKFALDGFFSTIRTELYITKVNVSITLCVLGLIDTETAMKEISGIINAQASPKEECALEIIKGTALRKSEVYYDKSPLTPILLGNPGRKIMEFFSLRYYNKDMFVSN
11-beta-hydroxysteroid dehydrogenase 1 (Homo sapiens, UniProt P28845), sequence (P28845 whole entry): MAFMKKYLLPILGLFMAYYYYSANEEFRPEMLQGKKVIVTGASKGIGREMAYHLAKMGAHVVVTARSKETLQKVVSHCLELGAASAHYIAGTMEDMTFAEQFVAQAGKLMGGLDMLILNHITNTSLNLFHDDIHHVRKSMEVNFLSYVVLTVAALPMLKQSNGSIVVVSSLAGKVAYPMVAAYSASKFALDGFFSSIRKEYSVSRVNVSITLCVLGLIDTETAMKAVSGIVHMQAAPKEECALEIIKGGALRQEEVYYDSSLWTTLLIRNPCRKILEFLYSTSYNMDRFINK

CC(O)CCCC12CCC(c3nnc(-c4ccccc4C(F)(F)F)n3C)(CC1)CC2 (centres undefined)
inhibition in vivo at 10 mg/kg (Mus musculus [1]): 97% | IC50 [2]: 1.7 nM | IC50 [3]: > 4000 nM | IC50 [4]: < 1 nM | IC50 [5]: > 1000 nM | clearance [6]: 88 mL/min/kg | bioavailability [7]: 21%

CCCCCC12CCC(c3nnc(-c4ccccc4C(F)(F)F)n3C)(CC1)CC2
inhibition in vivo at 10 mg/kg (Mus musculus [1]): 98% | IC50 [3]: > 4000 nM | IC50 [4]: 1.8 nM | IC50 [5]: 1300 nM | clearance [6]: 273 mL/min/kg | bioavailability [7]: 20%

CC(=O)CCCC12CCC(c3nnc(-c4ccccc4C(F)(F)F)n3C)(CC1)CC2
inhibition in vivo at 10 mg/kg (Mus musculus [8]): 32% | inhibition in vivo at 10 mg/kg (Mus musculus [1]): 90% | IC50 [2]: 1.3 nM | IC50 [3]: > 4000 nM | IC50 [4]: 1.2 nM | IC50 [5]: 4000 nM | clearance [6]: 21 mL/min/kg | bioavailability [7]: 25%

Cn1c(-c2ccccc2C(F)(F)F)nnc1C12CCC(COc3ccc(Cl)cc3)(CC1)CC2
inhibition in vivo at 10 mg/kg (Mus musculus [8]): 77% | inhibition in vivo at 10 mg/kg (Mus musculus [1]): 98% | IC50 [2]: 1.5 nM | IC50 [4]: 1.1 nM | Activity [9]: Active

CCS(=O)(=O)CCC12CCC(c3nnc(-c4ccccc4C(F)(F)F)n3C)(CC1)CC2
inhibition in vivo at 10 mg/kg (Mus musculus [8]): 76% | inhibition in vivo at 10 mg/kg (Mus musculus [1]): 89% | clearance [6]: 2.1 mL/min/kg | bioavailability [7]: 24% | Vd [10]: 0.72 L/kg | half-life [11]: 4.8 h | Tmax [12]: 5 h | clearance [13]: 2.9 mL/min/kg | Vd [14]: 1.1 L/kg | half-life [15]: 4.9 h | Tmax [16]: 2 h | bioavailability [17]: 87% | clearance [18]: 1.9 mL/min/kg | Vd [19]: 1.7 L/kg | half-life [20]: 12.2 h | Tmax [21]: 2 h | bioavailability [22]: 59% | clearance [23]: 4 mL/min/kg | Vd [24]: 1.6 L/kg | half-life [25]: 6.5 h | Tmax [26]: 2 h | bioavailability [27]: 89% | solubility [28]: > 1000 µg/mL | logD [29]: 2.2 | Activity [30]: < 10% | Activity (Mus musculus [31]): Active | Activity (Mus musculus [32]): Active | Activity (Mus musculus [33]): Active | Activity [34]: Not Active

CCCCCC12CCC(c3nnc4n3CCCCCC4)(CC1)CC2
inhibition in vivo at 10 mg/kg (Mus musculus [35]): 71% | inhibition in vivo at 10 mg/kg (Mus musculus [1]): 51% | IC50 [4]: 4 nM | bioavailability [7]: 6%

CC(O)CCCC12CCC(c3nnc4n3CCCCCC4)(CC1)CC2 (centres undefined)
inhibition in vivo at 10 mg/kg (Mus musculus [35]): 67% | inhibition in vivo at 10 mg/kg (Mus musculus [1]): 41% | IC50 [2]: 19 nM | IC50 [4]: 35 nM

Cn1c(-c2ccccc2C(F)(F)F)nnc1C12CCC(CCCC(C)(F)F)(CC1)CC2
inhibition in vivo at 10 mg/kg (Mus musculus [8]): 94% | inhibition in vivo at 10 mg/kg (Mus musculus [1]): 99% | IC50 [2]: < 1 nM | IC50 [3]: > 4000 nM | IC50 [4]: < 1 nM | IC50 [5]: > 4000 nM | clearance [6]: 14 mL/min/kg | bioavailability [7]: 36%

CCS(=O)(=O)NCC12CCC(c3nnc(-c4ccccc4C(F)(F)F)n3C)(CC1)CC2
inhibition in vivo at 10 mg/kg (Mus musculus [8]): 50% | inhibition in vivo at 10 mg/kg (Mus musculus [1]): 95% | IC50 [2]: 2.9 nM | IC50 [3]: > 4000 nM | IC50 [4]: 20 nM | IC50 [5]: > 4000 nM

CC(F)CCCC12CCC(c3nnc(-c4ccccc4C(F)(F)F)n3C)(CC1)CC2 (centres undefined)
inhibition in vivo at 10 mg/kg (Mus musculus [8]): 51% | inhibition in vivo at 10 mg/kg (Mus musculus [1]): 96% | IC50 [2]: < 1 nM | IC50 [3]: > 4000 nM | IC50 [4]: < 1 nM | IC50 [5]: 1300 nM

Cn1c(-c2ccccc2C(F)(F)F)nnc1C12CCC(CCS(=O)(=O)c3ccc(F)cc3)(CC1)CC2
inhibition in vivo at 10 mg/kg (Mus musculus [8]): 2% | inhibition in vivo at 10 mg/kg (Mus musculus [1]): 63% | IC50 [2]: 1.8 nM | IC50 [3]: > 4000 nM | IC50 [4]: 5.5 nM | IC50 [5]: > 4000 nM
